From ChEMBL document CHEMBL3046507, “Synthesis and herbicidal activities of novel 3-N-substituted amino-6-methyl-4-(3-trifluoromethylphenyl)pyridazine derivatives” (2008)

Columns and labels:
[1] = system: Digitaria; assay: Herbicidal activity against Digitaria adscendens assessed as inhibition of fresh plant weight at 750 g/ha using postemergence protocol measured after 24 days under green house conditions; settings: in Digitaria adscendens, post-emergence
[2] = system: Amaranthus retroflexus; assay: Herbicidal activity against Amaranthus retroflexus assessed as inhibition of fresh plant weight at 300 g/ha using postemergence protocol measured after 24 days under green house conditions; settings: post-emergence
[3] = system: Spirodela polyrhiza; assay: Inhibition of chlorophyll in Spirodela polyrhiza fronds at 10 ug/mL using light intensity of 45 uE/m2/s measured after 7 days; format: functional; settings: 168 h
How it was run: (§1)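 Giant duckweed assay. Compound in DMF dropped onto filter paper, solvent evaporated 15 min, paper placed in flask with 15 mL fresh medium and shaken >10 min. 10 fronds inoculated per flask and grown 7 days at 23-26 °C, 16 h light/8 h dark, ca. 45 µE m^-2 s^-1. DMF plus medium served as control. Chl extracted in 96% ethanol overnight at 4 °C; OD read at 665 and 649 nm; content expressed as percent of control.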

[4] = system: Brassica rapa subsp. oleifera; assay: Herbicidal activity against Brassica rapa subsp. oleifera assessed as inhibition of fresh plant weight at 750 g/ha using preemergence protocol measured after 24 days under green house conditions; settings: pre-emergence
[5] = system: Brassica rapa subsp. oleifera; assay: Herbicidal activity against Brassica rapa subsp. oleifera assessed as inhibition of fresh plant weight at 600 g/ha using postemergence protocol measured after 24 days under green house conditions; settings: post-emergence
[6] = system: Brassica rapa subsp. oleifera; assay: Herbicidal activity against Brassica rapa subsp. oleifera assessed as inhibition of fresh plant weight at 150 g/ha using postemergence protocol measured after 24 days under green house conditions; settings: post-emergence
[7] = system: Amaranthus retroflexus; assay: Herbicidal activity against Amaranthus retroflexus assessed as inhibition of fresh plant weight at 750 g/ha using preemergence protocol measured after 24 days under green house conditions; settings: pre-emergence
[8] = system: Brassica rapa subsp. oleifera; assay: Herbicidal activity against Brassica rapa subsp. oleifera assessed as inhibition of fresh plant weight at 300 g/ha using postemergence protocol measured after 24 days under green house conditions; settings: post-emergence
[9] = system: Amaranthus retroflexus; assay: Herbicidal activity against Amaranthus retroflexus assessed as inhibition of fresh plant weight at 750 g/ha using postemergence protocol measured after 24 days under green house conditions; settings: post-emergence
[10] = system: Echinochloa crus-galli; assay: Herbicidal activity against Echinochloa crus-galli (barnyard grass) assessed as inhibition of fresh plant weight at 750 g/ha using preemergence protocol measured after 24 days under green house conditions; settings: pre-emergence
[11] = system: Echinochloa crus-galli; assay: Herbicidal activity against Echinochloa crus-galli (barnyard grass) assessed as inhibition of fresh plant weight at 750 g/ha using postemergence protocol measured after 24 days under green house conditions; settings: post-emergence
[12] = system: Brassica rapa subsp. oleifera; assay: Herbicidal activity against Brassica rapa subsp. oleifera assessed as inhibition of fresh plant weight at 750 g/ha using postemergence protocol measured after 24 days under green house conditions; settings: post-emergence
[13] = system: Amaranthus retroflexus; assay: Herbicidal activity against Amaranthus retroflexus assessed as inhibition of fresh plant weight at 150 g/ha using postemergence protocol measured after 24 days under green house conditions; settings: post-emergence
[14] = system: Amaranthus retroflexus; assay: Herbicidal activity against Amaranthus retroflexus assessed as inhibition of fresh plant weight at 600 g/ha using postemergence protocol measured after 24 days under green house conditions; settings: post-emergence
[15] = system: Digitaria; assay: Herbicidal activity against Digitaria adscendens assessed as inhibition of fresh plant weight at 750 g/ha using preemergence protocol measured after 24 days under green house conditions; settings: in Digitaria adscendens, pre-emergence
[16] = system: Spirodela polyrhiza; assay: Inhibition of chlorophyll in Spirodela polyrhiza fronds at 1 ug/mL using light intensity of 45 uE/m2/s measured after 7 days; format: functional; settings: 168 h
How it was run: as §1

[17] = system: Amaranthus retroflexus; assay: Herbicidal activity against Amaranthus retroflexus assessed as inhibition of fresh plant weight at 75 g/ha using postemergence protocol measured after 24 days under green house conditions; settings: post-emergence
[18] = system: Brassica rapa subsp. oleifera; assay: Herbicidal activity against Brassica rapa subsp. oleifera assessed as inhibition of fresh plant weight at 75 g/ha using postemergence protocol measured after 24 days under green house conditions; settings: post-emergence
[19] = system: Echinochloa crus-galli; assay: Herbicidal activity against Echinochloa crus-galli (barnyard grass) assessed as inhibition of fresh plant weight at 600 g/ha using postemergence protocol measured […] under green house conditions; format: functional; settings: post-emergence
How it was run: (§2)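 Weed seedlings at one-leaf-and-one-stem stage sprayed post-emergence with test solution at 750, 600, 300, 150 or 75 g/ha. Aboveground fresh weight determined 24 days after treatment; percent inhibition calculated relative to controls. Two replicates per treatment.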

[20] = system: Brassica rapa subsp. oleifera; assay: Herbicidal activity against Brassica rapa subsp. oleifera assessed as inhibition of fresh plant weight at 600 g/ha using preemergence protocol measured […] under green house conditions; format: functional; settings: pre-emergence
How it was run: (§3)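 Pre-emergence treatment. Aboveground fresh weight measured 24 days later; percent inhibition calculated against controls. Two replicates per treatment.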

[21] = system: Amaranthus retroflexus; assay: Herbicidal activity against Amaranthus retroflexus assessed as inhibition of fresh plant weight at 600 g/ha using preemergence protocol measured […] under green house conditions; format: functional; settings: pre-emergence
How it was run: as §3

[22] = system: Digitaria; assay: Herbicidal activity against Digitaria adscendens assessed as inhibition of fresh plant weight at 600 g/ha using preemergence protocol […] under green house conditions; format: functional; settings: in Digitaria adscendens, pre-emergence
How it was run: as §3

[23] = system: Echinochloa crus-galli; assay: Herbicidal activity against Echinochloa crus-galli (barnyard grass) assessed as inhibition of fresh plant weight at 600 g/ha using preemergence protocol […] under green house conditions; format: functional; settings: pre-emergence
How it was run: as §3

[24] = system: Digitaria; assay: Herbicidal activity against Digitaria adscendens assessed as inhibition of fresh plant weight at 600 g/ha using postemergence protocol […] under green house conditions; format: functional; settings: in Digitaria adscendens, post-emergence
How it was run: as §2

Row | SMILES | inhibition at 750 g/ha [1] [%] | inhibition at 300 g/ha [2] [%] | inhibition at 10 µg/mL [3] [%] | inhibition at 750 g/ha [4] [%] | inhibition at 600 g/ha [5] [%] | inhibition at 150 g/ha [6] [%] | inhibition at 750 g/ha [7] [%] | inhibition at 300 g/ha [8] [%] | inhibition at 750 g/ha [9] [%] | inhibition at 750 g/ha [10] [%] | inhibition at 750 g/ha [11] [%] | inhibition at 750 g/ha [12] [%] | inhibition at 150 g/ha [13] [%] | inhibition at 600 g/ha [14] [%] | inhibition at 750 g/ha [15] [%] | inhibition at 1 µg/mL [16] [%] | inhibition at 75 g/ha [17] [%] | inhibition at 75 g/ha [18] [%] | other results
1 | Cc1cccc(Nc2nnc(C)cc2-c2cccc(C(F)(F)F)c2)c1 | 6 | 25 | 100 | 18 | 42 | 0 | 81 | 30 | 64 | 8 | 29 | 79 | 23 | 52 | 7 | 100 |  |  | 
2 | Cc1cc(-c2cccc(C(F)(F)F)c2)c(Nc2cccc(C(F)(F)F)c2)nn1 | 0 | 42 | 100 | 0 | 88 | 72 | 0 | 79 | 95 | 0 | 8 | 96 | 37 | 54 | 0 | 100 | 32 | 48 | 
3 | Cc1cc(-c2cccc(C(F)(F)F)c2)c(Nc2ccc(F)cc2)nn1 | 0 | 55 | 100 | 8 | 93 | 58 | 19 | 83 | 85 | 2 | 23 | 88 | 43 | 64 | 0 | 100 | 32 | 55 | 
4 | CCCn1nc(C)cc(-c2cccc(C(F)(F)F)c2)c1=O |  |  | 90 |  | 6 |  |  |  |  |  |  |  |  | 28 |  |  |  |  | inhibition at 600 g/ha [19]: 5%; inhibition at 600 g/ha [20]: 61%; inhibition at 600 g/ha [21]: 51%; inhibition at 600 g/ha [22]: 100%; inhibition at 600 g/ha [23]: 82%; inhibition at 600 g/ha [24]: 19%
5 | CCOC(=O)n1nc(C)cc(-c2cccc(C(F)(F)F)c2)c1=O |  |  | 100 |  | 55 |  |  |  |  |  |  |  |  | 61 |  |  |  |  | inhibition at 600 g/ha [19]: 0%; inhibition at 600 g/ha [20]: 87%; inhibition at 600 g/ha [21]: 100%; inhibition at 600 g/ha [22]: 100%; inhibition at 600 g/ha [23]: 46%; inhibition at 600 g/ha [24]: 13%
6 | Cc1cc(-c2cccc(C(F)(F)F)c2)c(Nc2ccc(Cl)cc2)nn1 | 0 | 60 | 100 | 18 | 90 | 87 | 0 | 89 | 100 | 0 | 0 | 100 | 45 | 66 | 0 | 87 | 42 | 52 | 
7 | Cc1cc(-c2cccc(C(F)(F)F)c2)c(Nc2ccccc2F)nn1 | 40 | 58 | 100 | 18 | 96 | 67 | 0 | 88 | 100 | 0 | 21 | 100 | 48 | 75 | 15 | 100 | 39 | 60 | 
8 | O=C(Nc1ccc(F)cc1F)c1cccnc1Oc1cccc(C(F)(F)F)c1 [DIFLUFENICAN] | 83 | 74 | 94 | 71 | 98 | 88 | 90 | 94 | 100 | 94 | 67 | 98 | 70 | 100 | 100 | 90 | 41 | 44 | 
9 | Cc1ccc(Nc2nnc(C)cc2-c2cccc(C(F)(F)F)c2)cc1 | 18 | 28 | 96 | 82 | 59 | 39 | 90 | 54 | 85 | 0 | 2 | 99 | 17 | 59 | 17 | 95 |  |  | 
10 | Cc1cc(-c2cccc(C(F)(F)F)c2)c(Nc2ccccc2)nn1 | 0 | 43 | 100 | 48 | 92 | 74 | 33 | 84 | 60 | 43 | 15 | 99 | 41 | 61 | 43 | 100 | 18 | 66 | 
